Measurements from ChEMBL document CHEMBL3593178, “Synthesis and evaluation of hedgehog signaling inhibitor with novel core system” (Bioorg Med Chem, 2015).

How the values were obtained:
[1] = Inhibition of hedgehog signaling pathway in mouse NIH/3T3 cells after 48 hrs by Gli-luciferase reporter gene assay; assay type: cell-based; conditions: NIH3T3, 48 h
How it was run: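 NIH3T3 cells stably carrying Gli-luciferase reporter, kept in DMEM/10% FBS with 500 µg/mL G418, seeded at 7.5 × 10³ cells/well on collagen-coated plates overnight at 37 °C, 5% CO2; then recombinant mouse Shh-N plus compound (final 0.03–1000 nM, 5.8% FBS), n = 4 wells, 48 h; luciferase read with Bright-Glo; 0.1% DMSO ± 1 µg/mL Shh-N as controls; IC50 mean of four.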

[2] = In vivo inhibition of Gli1 mRNA expression in mouse bearing human PAN-04 cells assessed as expression level at 25 mg/kg, po bid after 24 hrs by qPCR analysis relative to control; assay type: functional
How it was run: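 Nude mice bearing human primary pancreatic tumor PAN-04 given compound orally twice daily at 25 mg/kg; tumors excised 24 h after first dose, stored in RNAlater; mouse stromal Gli1 mRNA quantified with mouse Gli1 and mouse GAPDH probe sets; expressed relative to controls.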

[3] = AUC (0 to 8 hrs) in non-fasted mouse at 10 mg/kg, po cassette dosing by LC/MS/MS analysis; assay type: ADME, organism-based; design: dose 10 mg/kg, time < 8 hr, route oral; conditions: in vivo
How it was run: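 Single 10 mg/kg oral cassette dose to nonfasted mice; blood sampled, plasma separated by centrifugation, deproteinized with MeCN containing internal standard, supernatant diluted in 10 mmol/L HCOONH4/0.2% formic acid–MeCN with 0.2% formic acid (9:1), recentrifuged, concentrations quantified by LC/MS/MS; AUC from 0 to 8 h.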

| Structure (SMILES) | IC50 [1] [nM] | AUC(0-t) at 8 h [3] [ng·h/mL] | Gli1 mRNA expression relative to control [2] [%] |
| --- | --- | --- | --- |
| CCc1cc2c(nc1NC(=O)c1ccccc1)c(OCC(F)(F)F)c(C(=O)NC1CCN(C(=O)CO)CC1)n2C | 3.9 | 984 | 87 |
| CCc1nc2c(nc1NC(=O)c1ccccc1)c(OCC(F)(F)F)c(C(=O)NC1CCN(C(=O)CO)CC1)n2C | 3.1 | 925 | 57 |
| CCc1nc2c(c(OCC(F)(F)F)c(C(=O)NC3CCN(C(=O)CO)CC3)n2C)c(=O)n1CC(=O)c1ccccc1 | 6.2 |  |  |
| CCc1cc2c(c(OCC(F)(F)F)c(C(=O)NC3CCN(C(=O)CO)CC3)n2C)c(=O)n1CC(=O)c1ccccc1 [TAK-441] | 4.4 | 28300 | 4 |

The remaining compounds from weak to strong by IC50 [1], led by results:

| IC50 [1] [nM] | AUC(0-t) at 8 h [3] [ng·h/mL] | Structure (SMILES) | Gli1 mRNA expression relative to control [2] [%] |
| --- | --- | --- | --- |
| 46 |  | CCc1nc2c(cc1CC(=O)c1ccccc1)c(OCC(F)(F)F)c(C(=O)NC1CCN(C(=O)CO)CC1)n2C |  |
| 3.6 | 10800 | CCc1nc2c(cc1NC(=O)c1ccccc1)c(OCC(F)(F)F)c(C(=O)NC1CCN(C(=O)CO)CC1)n2C | 24 |
| 2.6 | 1270 | CCc1cc2c(cc1NC(=O)c1ccccc1)c(OCC(F)(F)F)c(C(=O)NC1CCN(C(=O)CO)CC1)n2C | 50 |
